We go through two compounds from PMC5110259 (Clinical cancer drugs, 2016).

Data set [1] concerns non-malignant MCF-10A and Hs-27 cell lines. As to the kind of experiment: DNS cytotoxicity screen at 1 μM, non-malignant cells. The data set is classed as cell-based. The following applies: 20 h. Summed up:
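Single-concentration DNS screen: 1 μM in 1% v/v DMSO for 20 h. Hoechst 33342 and PI (1 μg/ml each) added 1 h before automated imaging. Percent dead was calculated from co-stained nuclei out of total nuclei per well. Controls were 300 μM H2O2, 1% DMSO and untreated wells. Run in triplicate and shown as heat map.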

The nature of data set [2]: DNS cytotoxicity assay. The data set is classed as cell-based. The following applies: human. The procedure, abridged: (§1)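 Suspension cells plated at 10,000/well and exposed 20 h (footnote: 24 h) to graded concentrations in 1% v/v DMSO. Hoechst 33342/PI (1 μg/ml each) added for the final hour, then 3x3-field imaging. Dead cells were double-stained nuclei, DMSO background subtracted. CC50 by linear regression, triplicate. SCI = CC50 non-cancerous / CC50 cancer, using Hs-27 in the table and Hs-27, MCF-10A and CCD-112CoN for Jurkat.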

A further data set relates to Jurkat. Nature of the data set: DNS cytotoxicity assay. It counts as cell-based. The following applies: Homo sapiens, Jurkat, 24 h, read-out: Cytotoxic concentration 50% (CC50). The procedure, abridged:
as §1

Data set [3] deals with leukemia and lymphoma neoplasms. As to the kind of experiment: DNS cytotoxicity screen at 1 μM, leukemia/lymphoma panel. The data set is classed as cell-based. The following applies: human leukemia/lymphoma cell lines.
Data set [4] has as its system Jurkat cells. Nature of the data set: Mitochondrial membrane potential assay. It counts as cell-based, human. The following applies: 1 μM, 7 h, JC-1, flow cytometry. The procedure, abridged: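 Jurkat at 3x10^4 cells per mL per well (24-well) exposed 7 h to 1 μM. JC-1 then added, 30 min at 37 °C, followed by flow cytometry of ~10,000 events. 50 μM CCCP served as depolarization control, with 1% DMSO and untreated controls. Triplicates, t-test vs DMSO.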

Data set [5] in a line: DNS cytotoxicity assay. The following applies: human, CEM cells vs Hs-27 cells. The data set is classed as cell-based. Summed up:
as §1

The next data set has as its system CEM. Nature of the data set: DNS cytotoxicity assay. The data set is classed as cell-based. The following applies: Homo sapiens, CCRF-CEM, 24 h, read-out: Cytotoxic concentration 50% (CC50). The procedure, abridged:
as §1

Data set [6] in a line: DNS cytotoxicity assay. It counts as cell-based. The following applies: human, Hs-27 non-cancerous foreskin fibroblasts. Summed up: (§2)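 DNS imaging assay. Adherent cells seeded at 5,000/well, incubated 20 h (table footnote says 24 h) with several compound concentrations in 1% v/v DMSO final. Hoechst 33342 and PI (1 μg/ml each, final) added 1 h before imaging 3x3 fields at 20x. Dead cells = Hoechst/PI co-localized nuclei. Values corrected by subtracting the mean % dead of six DMSO wells. CC50 by linear regression, triplicate.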

Data set [7] in a line: DNS cytotoxicity assay. The data set is classed as cell-based. The following applies: human, Nalm 6 cells vs Hs-27 cells. Summed up:
as §1

A further data set deals with Nalm 6. Nature of the data set: DNS cytotoxicity assay. The following applies: Homo sapiens, NALM-6, 24 h, read-out: Cytotoxic concentration 50% (CC50). It counts as cell-based. The procedure, abridged: as §1
For another data set, the system named is Nalm-6 cells. Nature of the data set: Apoptosis assay via annexin V-FITC/PI staining, Nalm-6. It counts as cell-based, human. The following applies: 24 h; for apoptosis (phosphatidylserine externalization, annexin V-FITC positive cells): 1 μM, flow cytometry. Summed up:
(§3)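 Annexin V-FITC/PI co-staining read by flow cytometry after 24 h exposure. Excitation was at 488 nm, with FITC read on FL1 and PI on FL2. Cells that were PI-positive but annexin-negative were scored as necrotic. Controls were untreated cells, 1% v/v DMSO, 300 μM H2O2, and curcumin and EF-24 at 1 μM. Triplicates; compared with curcumin by Student's t-test.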

Data set [8] has as its system caspase-3/7 in Jurkat cells. As to the kind of experiment: Caspase-3/7 activity assay. The data set is classed as cell-based, human. The following applies: 1 μM, 20 h, NucView 488, flow cytometry. Summed up:
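Jurkat seeded at 100 cells/μL (24-well) and treated 20 h with 1 μM. Active caspase-3/7 detected in live cells with the NucView 488 fluorogenic substrate by flow cytometry, ~10,000 events per sample. Positive controls were 2 μg/ml camptothecin and 10 μM curcumin, plus DMSO and untreated controls. Triplicates, t-test vs DMSO.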
A general note: Flow cytometry measures light scatter and fluorescence of single cells or particles in a stream.

Data set [9] can be described thus: DNS cytotoxicity assay. It counts as cell-based. The following applies: human, CCD-112CoN non-cancerous colon fibroblasts. Summed up: as §2
Data set [10] relates to Jurkat cells. As to the kind of experiment: Apoptosis assay via annexin V-FITC/PI staining, Jurkat. The data set is classed as cell-based, human. The following applies: 24 h; for apoptosis (phosphatidylserine externalization, annexin V-FITC positive cells): 1 μM, flow cytometry. Summed up: as §3
The nature of data set [11]: DNS cytotoxicity assay. The following applies: human, Ramos cells vs Hs-27 cells. The data set is classed as cell-based. The procedure, abridged: as §1
Another data set concerns Ramos. As to the kind of experiment: DNS cytotoxicity assay. It counts as cell-based. The following applies: Homo sapiens, Ramos, 24 h, read-out: Cytotoxic concentration 50% (CC50). The procedure, abridged:
as §1

A short description of data set [12]: DNS cytotoxicity assay. The following applies: human, MCF-10A non-cancerous mammary epithelial cells. The data set is classed as cell-based. The procedure, abridged:
as §2

Take `CCN(CC)CCOc1ccc(C(=O)Oc2ccc(C=C3CN(C)CC(=Cc4ccc(OC(=O)c5ccc(OCCN(CC)CC)cc5)cc4)C3=O)cc2)cc1` [Compound 1, 3,5-bis{4-[4-(2-diethylaminoethoxy)phenylcarbonyloxy]benzylidene}-1-methyl-4-piperidone]: the “toxicity to non-malignant cell lines (heat map)” value in [1] is given as “low toxicity”. Besides, the selectivity ratio at 20 h in the data set “DNS cytotoxicity assay [2]” is above 10; in “DNS cytotoxicity assay [2]” (Jurkat cells vs CCD-112CoN cells) it was 10.9; in the data set “DNS cytotoxicity assay [2]” (Jurkat cells vs Hs-27 cells), 11.1; in the data set “DNS cytotoxicity assay [2]” (Jurkat cells vs MCF-10A cells), 36.3; in “DNS cytotoxicity assay [5]” it was 8.1; in “DNS cytotoxicity assay [7]”, 5.6. For the same compound, the selectivity ratio at 20 h in “DNS cytotoxicity assay [11]” was 6.7. The CC50 in the data set on Jurkat came to 0.43 ± 0.02 µM; in the data set with CEM, 0.59 ± 0.03 µM; in the data set on Nalm 6 it was 0.86 ± 0.03 µM; in the data set with Ramos, 0.71 ± 0.01 µM. Also, the “in vitro cytotoxic concentration compared with curcumin” value in data set [3] is “approximately ten times more effective than curcumin”. Also, the mitochondrial depolarization in the data set on Jurkat cells [4] was ~ 80%. For the same compound, the CC50 at 24 h in “DNS cytotoxicity assay [6]” came to 4.78 ± 0.03 µM; in “DNS cytotoxicity assay [9]” it was 4.68 ± 0.83 µM; in the data set “DNS cytotoxicity assay [12]”, 15.6 ± 0.14 µM. For the same compound, the results for the “apoptosis (phosphatidylserine externalization, annexin V-FITC positive cells)” value in the data set with Nalm-6 cells and in the data set with Jurkat cells [10] were ~ 50% and ~ 70%, respectively. For the same compound, the figures for the “apoptotic activity as compared with curcumin” value in the data set with Nalm-6 cells (both compounds at 1 μM) and in the data set with Jurkat cells [10] (both compounds at 1 μM) were 22.3 fold and 10 fold, respectively. The “caspase-3/7 activation (active caspase 3/7-positive cells)” value in data set [8] is given as above 90%.

In the case of `COc1cc(/C=C/C(=O)CC(=O)/C=C/c2ccc(O)c(OC)c2)ccc1O` [Curcumin, reference compound], the selectivity ratio at 20 h in the data set “DNS cytotoxicity assay [2]” (Jurkat cells vs Hs-27 cells) is 1.4; in “DNS cytotoxicity assay [5]”, 1.4; in “DNS cytotoxicity assay [7]”, 1.4; in the data set “DNS cytotoxicity assay [11]”, 1.7. For the same compound, the CC50 is 10.86 ± 0.04 µM in the data set with Jurkat, 10.6 ± 0.06 µM in the data set on CEM, 11 ± 0.2 µM in the data set with Nalm 6 and 9.25 ± 0.37 µM with Ramos. Further, the CC50 at 24 h amounted to 15.3 ± 0.38 µM in the data set “DNS cytotoxicity assay [6]”, 15.8 ± 0.13 µM in “DNS cytotoxicity assay [9]” and 14.1 ± 0.66 µM in “DNS cytotoxicity assay [12]”. For the same compound, the “apoptosis (phosphatidylserine externalization, annexin V-FITC positive cells)” value in the data set with Nalm-6 cells and in the data set with Jurkat cells [10] was “did not induce significant PS externalization” in each case.
